Test results: ChEMBL document CHEMBL1122175, “Pentasubstituted quercetin analogues as selective inhibitors of particulate 3':5'-cyclic-AMP phosphodiesterase from rat brain” (J Med Chem, 1982); call rule not given here

What was measured:
[1] = target: T1, cGMP-dependent 3',5'-cyclic phosphodiesterase (Rattus norvegicus, UniProt Q01062); assay: Inhibition of rat brain particulate cGMP phosphodiesterase
T1 sequence (Q01062 whole entry): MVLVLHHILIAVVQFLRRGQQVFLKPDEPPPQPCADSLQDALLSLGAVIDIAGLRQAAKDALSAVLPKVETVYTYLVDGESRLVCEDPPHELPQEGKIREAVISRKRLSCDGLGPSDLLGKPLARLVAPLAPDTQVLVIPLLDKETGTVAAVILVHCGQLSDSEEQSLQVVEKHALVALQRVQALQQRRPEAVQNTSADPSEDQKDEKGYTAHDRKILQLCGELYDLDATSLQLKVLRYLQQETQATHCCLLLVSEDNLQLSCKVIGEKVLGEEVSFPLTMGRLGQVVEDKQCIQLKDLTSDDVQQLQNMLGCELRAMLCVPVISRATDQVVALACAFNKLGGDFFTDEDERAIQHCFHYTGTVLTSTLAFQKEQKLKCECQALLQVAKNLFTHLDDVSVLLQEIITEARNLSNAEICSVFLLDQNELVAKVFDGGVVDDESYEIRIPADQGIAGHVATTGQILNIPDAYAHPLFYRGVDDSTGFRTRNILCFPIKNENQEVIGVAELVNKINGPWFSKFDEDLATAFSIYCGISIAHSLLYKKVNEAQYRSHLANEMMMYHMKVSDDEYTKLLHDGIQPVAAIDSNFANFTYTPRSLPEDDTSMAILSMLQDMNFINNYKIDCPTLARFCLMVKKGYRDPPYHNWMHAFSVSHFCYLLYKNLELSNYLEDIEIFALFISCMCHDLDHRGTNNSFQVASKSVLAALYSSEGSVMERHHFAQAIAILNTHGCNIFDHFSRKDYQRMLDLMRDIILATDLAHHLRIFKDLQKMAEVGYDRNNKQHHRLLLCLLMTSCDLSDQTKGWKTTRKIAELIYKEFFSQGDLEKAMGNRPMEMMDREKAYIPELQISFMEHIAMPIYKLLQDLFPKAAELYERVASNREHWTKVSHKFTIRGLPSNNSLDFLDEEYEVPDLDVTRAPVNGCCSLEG
Summary of the method: (§1)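 The particulate enzyme was the washed high-speed pellet, rehomogenized in sucrose buffer, then resuspended and dialyzed overnight in 20 mM Tris-HCl pH 7.5, 1 mM MgCl2, 0.1 mM DTT, and stored at -20 °C. Hydrolysis of 0.25 µM cAMP or cGMP was assayed at 30 °C in triplicate.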

[2] = Inhibition of rat brain cytosolic cAMP phosphodiesterase; conditions: read-out: I 50
Summary of the method: (§2)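 Rat brains without cerebellum were homogenized in 0.32 M sucrose, 5 mM Tris-HCl pH 7.5, 1 mM MgCl2, 0.1 mM DTT. After a 1000g spin and a high-speed spin, the supernatant was dialyzed overnight against 20 mM Tris-HCl pH 7.5, 1 mM MgCl2, 0.1 mM DTT. Assay used 0.25 µM cAMP or cGMP in triplicate at 30 °C.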

Rattus norvegicus [3] = species on record: Rattus norvegicus; assay: Relative inhibition of cAMP and cGMP hydrolysis by particulate phosphodiesterase
[4] = Inhibition of rat brain particulate cAMP phosphodiesterase; conditions: read-out: I 50
Phosphodiesterase 1 = Phosphodiesterase 1 (Rattus norvegicus, UniProt Q63421+Q9EPR9+Q01066); assay: Inhibition of rat brain cytosolic cGMP phosphodiesterase; summary of the method: as §2
Rattus norvegicus [5] = species on record: Rattus norvegicus; assay: Relative inhibition of cAMP and cGMP hydrolysis by cytosolic phosphodiesterase
[6] = target: T1, cGMP-dependent 3',5'-cyclic phosphodiesterase; assay: Inhibition of rat brain particulate cGMP phosphodiesterase (Inactive); summary of the method: as §1
[7] = Inhibition of rat brain particulate cAMP phosphodiesterase (Inactive); summary of the method: as §1
[8] = Inhibition of rat brain cytosolic cAMP phosphodiesterase (Inactive); summary of the method: as §2
[9] = Inhibition of rat brain particulate cAMP phosphodiesterase; conditions: read-out: I50; summary of the method: as §1
[10] = target: T1, cGMP-dependent 3',5'-cyclic phosphodiesterase; assay: Inhibition of rat brain particulate cGMP phosphodiesterase (inactive); summary of the method: as §1
[11] = Inhibition of rat brain particulate cAMP phosphodiesterase (inactive); summary of the method: as §1
[12] = Inhibition of rat brain cytosolic cAMP phosphodiesterase (inactive); summary of the method: as §2

SMILES | IC50 ([1]; read-out: I 50) [µM] | IC50 [2] [µM] | Ratio (Rattus norvegicus [3]) | IC50 [4] [µM] | I 50 (Phosphodiesterase 1) [µM] | Ratio (Rattus norvegicus [5]) | I 50 [6] | I 50 [8] | other results
CC(=O)Oc1cc(OC(C)=O)c2c(=O)c(OC(C)=O)c(-c3ccc(OC(C)=O)c(OC(C)=O)c3)oc2c1 | 275 | 355 | 0.46 | 126 |  |  |  |  | 
O=c1c(O)c(-c2ccc(O)c(O)c2)oc2cc(O)cc(O)c12 [QUERCETIN] | 81.3 | 87 | 0.24 | 20 | 275 | 0.32 |  |  | 
CCOC(=O)COc1c(-c2ccc(OCC)c(OCC)c2)oc2cc(OCC)cc(OCC)c2c1=O |  |  |  |  |  |  | Not Active | Not Active | I 50 [7]: Not Active
CCOc1cc(OCC)c2c(=O)c(OCCO)c(-c3ccc(OCC)c(OCC)c3)oc2c1 |  |  |  |  |  |  | Not Active | Not Active | I 50 [7]: Not Active
CCOc1cc(OCCN(CC)CC)c2c(=O)c(OCC)c(-c3ccc(OCC)c(OCC)c3)oc2c1 |  | 35 | 0.11 |  | 58 | 0.6 |  |  | IC50 ([1]; read-out: I50): 80 µM; IC50 [9]: 10 µM
CCOc1cc(OCC(=O)O)c2c(=O)c(OCC)c(-c3ccc(OCC)c(OCC)c3)oc2c1 | 48 | 20 | 0.32 | 16 | 63 | 0.32 |  |  | 
CCCOc1ccccc1-c1nc2[nH]nnc2c(=O)[nH]1 [ZAPRINAST] |  | 66.1 | 1.17 |  | 93.3 | 0.71 |  |  | IC50 [9]: 74.1 µM
CCOc1cc(OCCBr)c2c(=O)c(OCC)c(-c3ccc(OCC)c(OCC)c3)oc2c1 | 96 | 40 | 0.18 | 17 | > 1000 | < 0.04 |  |  | 
CCOc1cc(OCC)c2c(=O)c(OCC(=O)O)c(-c3ccc(OCC)c(OCC)c3)oc2c1 | 71 | 10 | 0.31 | 22 | > 1000 | < 0.01 |  |  | 
O=c1c(OCCO)c(-c2ccc(OCCO)c(OCCO)c2)oc2cc(OCCO)cc(OCCO)c12 | 1300 | 470 | 0.05 | 69 | 2800 | 0.17 |  |  | 
CCCC(=O)Oc1cc(OC(=O)CCC)c2c(=O)c(OC(=O)CCC)c(-c3ccc(OC(=O)CCC)c(OC(=O)CCC)c3)oc2c1 |  |  |  |  |  |  | Not Active | Not Active | I 50 [7]: Not Active
O=c1c(OCCBr)c(-c2ccc(OCCBr)c(OCCBr)c2)oc2cc(OCCBr)cc(OCCBr)c12 | 24.5 | 500 | 0.73 | 18 | 10000 | 0.05 |  |  | 
CCCOc1ccccc1-c1nc2nn[nH]c2c(=O)[nH]1 [ZAPRINAST] |  |  |  |  |  |  |  |  | IC50 ([1]; read-out: I50): 63.1 µM
CCOc1cc(OCC)c2c(=O)c(O)c(-c3ccc(OCC)c(OCC)c3)oc2c1 |  |  |  |  |  |  | Not Active | Not Active | I 50 [7]: Not Active
COc1cc(OC)c2c(=O)c(OC)c(-c3ccc(OC)c(OC)c3)oc2c1 | 96 | 6.3 | 0.1 | 10.2 | > 1000 | < 0.008 |  |  | 
CCOC(=O)COc1cc(OCC(=O)OCC)c2c(=O)c(OCC(=O)OCC)c(-c3ccc(OCC(=O)OCC)c(OCC(=O)OCC)c3)oc2c1 |  |  |  |  |  |  | Not Active | Not Active | I 50 [7]: Not Active
CCOC(=O)COc1cc(OCC)cc2oc(-c3ccc(OCC)c(OCC)c3)c(OCC)c(=O)c12 | 700 | 80 | 0.01 | 8.3 | > 1000 | < 0.08 |  |  | 
O=C(O)COc1cc(OCC(=O)O)c2c(=O)c(OCC(=O)O)c(-c3ccc(OCC(=O)O)c(OCC(=O)O)c3)oc2c1 |  |  |  |  |  |  |  |  | I 50 [10]: Not Active; I 50 [11]: Not Active; I 50 [12]: Not Active
CCOc1cc(OCC)c2c(=O)c(OCC)c(-c3ccc(OCC)c(OCC)c3)oc2c1 | 350 | 70 | 0.02 | 7.7 | > 10000 | < 0.007 |  |  | 
CCOc1cc(OCC)c2c(=O)c(OCCN(CC)CC)c(-c3ccc(OCC)c(OCC)c3)oc2c1 |  | 37 | 0.16 |  | 47 | 0.79 |  |  | IC50 ([1]; read-out: I50): 126 µM; IC50 [9]: 20 µM
CCC(=O)Oc1cc(OC(=O)CC)c2c(=O)c(OC(=O)CC)c(-c3ccc(OC(=O)CC)c(OC(=O)CC)c3)oc2c1 |  |  |  |  |  |  | Not Active | Not Active | 
CCOc1cc(O)c2c(=O)c(OCC)c(-c3ccc(OCC)c(OCC)c3)oc2c1 |  |  |  |  |  |  | Not Active | Not Active | I 50 [7]: Not Active
CCCOc1cc(OCCC)c2c(=O)c(OCCC)c(-c3ccc(OCCC)c(OCCC)c3)oc2c1 |  |  |  |  |  |  | Not Active | Not Active | I 50 [7]: Not Active
CCCCOc1cc(CC2CNC(=O)N2)ccc1OC (stereo not drawn) [RO-201724] | 10000 | 1660 | 0.007 | 74.1 | > 1000 | 0.16 |  |  | 
